Measured values reported in ChEMBL document CHEMBL4229550, “An antimycobacterial pleuromutilin analogue effective against dormant bacilli” (Bioorg Med Chem, 2018).
Converted amounts (≈) assume the structure as drawn. The source made the active and inactive calls. No cut-off for these calls is given here.

Columns and labels:
[1] = system: Staphylococcus aureus; assay: Antibacterial activity against Staphylococcus aureus incubated for 24 hrs under aerobic condition by MABA; type: functional; settings: read-out: MIC100
Procedure, shortened: (§1)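 Resazurin was then added from a 0.08% stock for 1 h. MIC100 was the lowest concentration where the dye stayed blue (pink means growth). Absorbance was also read at 570 and 600 nm.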

[2] = system: Mycobacterium tuberculosis; assay: Antibacterial activity against Mycobacterium tuberculosis; type: functional; settings: read-out: MIC100
Procedure, shortened: (§2)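 Mtb H37Rv grown in 7H9/OADC at 37 °C with shaking to OD600 0.5. The 0.5-OD culture is exposed aerobically to serial dilutions for 15 days at 37 °C. Resazurin (0.02% stock) is then added for 4 h at 37 °C with shaking.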

[3] = system: Mycobacterium tuberculosis; assay: Antibacterial activity against replicating Mycobacterium tuberculosis H37Rv incubated for 15 days under aerobic condition by MABA; type: functional; settings: 360 h, read-out: MIC100; procedure, shortened: as §2
[4] = system: Vero; assay: Cytotoxicity against African green monkey Vero cells assessed as reduction in cell viability after 72 hrs by MTT assay; type: cell-based; settings: Chlorocebus sabaeus
Procedure, shortened: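 Vero cells were grown in complete EMEM with 10% FBS and exposed for 72 h to 0.78–200 µg/mL. The medium was then swapped for phenol-red-free EMEM and MTT was added. Formazan absorbance was read at 570 nm to give IC50.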

[5] = Selectivity index, ratio of IC50 for African green monkey Vero cells to MIC100 for replicating Mycobacterium tuberculosis H37Rv by MABA; type: toxicity; settings: read-out: Selectivity Index
Procedure, shortened: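 Vero cells are cultured in EMEM with 10% FBS and exposed for 72 h to 0.78–200 µg/mL. Medium is switched to phenol-red-free EMEM, MTT is added, and formazan is read at 570 nm to give IC50. The selectivity index is Vero IC50 divided by the MABA MIC.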

[6] = system: Escherichia coli; assay: Inhibition of protein translation/transcription in Escherichia coli S30 cell extract at 0.1 ug/ml using circular DNA with pBESTluc after 60 mins by luciferase reporter gene assay; type: functional
Procedure, shortened: (§3)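 Coupled transcription/translation used E. coli S30 extract, amino acid mix and premix, with the pBESTluc template carrying firefly luciferase under the tac promoter. Compounds were added in DMSO and reactions were started with DNA. Incubation was 60 min at 37 °C, stopped on ice, and luciferase was read after adding assay substrate.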

[7] = system: Escherichia coli; assay: Inhibition of protein translation/transcription in Escherichia coli S30 cell extract at 0.5 ug/ml using circular DNA with pBESTluc after 60 mins by luciferase reporter gene assay; type: functional; procedure, shortened: as §3
[8] = system: Erythrocyte; assay: Hemolytic activity in sheep erythrocytes after 2 hrs; type: ADME, cell-based; settings: Ovis aries
Procedure, shortened: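 Washed heparinized sheep erythrocytes at 3% in buffer pH 7.4 were treated with 2–200 µg/mL for 2 h at 37 °C with gentle shaking. Triton X-100 (0.01–1%) was the positive control and PEG:H2O diluent the negative control. Released hemoglobin was read at OD540 and % hemolysis calculated against both controls.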

[9] = Half life in Sprague-Dawley rat liver microsomes at 500 ng/ml preincubated for 5 mins followed by NADPH addition by C-MS/MS analysis; type: ADME, microsome
[10] = system: Mycobacterium tuberculosis; assay: Bactericidal activity against replicating Mycobacterium tuberculosis H37Rv incubated for 15 days under aerobic condition by MABA; type: functional; settings: 360 h; procedure, shortened: as §2
[11] = system: Mycolicibacterium smegmatis; assay: Antibacterial activity against Mycobacterium smegmatis ATCC 607 incubated for 48 hrs under aerobic condition by MABA; type: functional; settings: ATCC 607, 48 h, read-out: MIC100
Procedure, shortened: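 Mid-log culture at OD 0.5 was incubated with serial dilutions aerobically at 37 °C for 48 h. Resazurin was then added from a 0.08% stock for 1 h. MIC100 was the lowest concentration that stayed blue; absorbance was also read at 570/600 nm.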

[12] = system: Mycolicibacterium smegmatis; assay: Bactericidal activity against Mycobacterium smegmatis ATCC 607 incubated for 48 hrs under aerobic condition by MABA; type: functional; settings: ATCC 607, 48 h
[13] = system: Staphylococcus aureus; assay: Bactericidal activity against Staphylococcus aureus incubated for 24 hrs under aerobic condition by MABA; type: functional
[14] = system: Staphylococcus aureus; assay: Antibacterial activity against Staphylococcus aureus ATCC 25923 incubated for 24 hrs under aerobic condition by MABA; type: functional; settings: ATCC 25923, 24 h, read-out: MIC100
Procedure, shortened: (§4)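 Mid-log cultures at OD 0.5 were exposed to serial dilutions under aerobic conditions at 37 °C for 24 h. Resazurin was then added from a 0.08% stock for 1 h. MIC100 was the lowest concentration where the dye stayed blue (pink means growth). Absorbance was also read at 570 and 600 nm.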

[15] = system: Staphylococcus aureus; assay: Bactericidal activity against Staphylococcus aureus ATCC 25923 incubated for 24 hrs under aerobic condition by MABA; type: functional; settings: ATCC 25923, 24 h
[16] = system: Staphylococcus aureus; assay: Antibacterial activity against Staphylococcus aureus BAA 2094 incubated for 24 hrs under aerobic condition by MABA; type: functional; settings: BAA 2094, 24 h, read-out: MIC100; procedure, shortened: as §1
[17] = system: Staphylococcus aureus; assay: Bactericidal activity against Staphylococcus aureus BAA 2094 incubated for 24 hrs under aerobic condition by MABA; type: functional; settings: BAA 2094, 24 h
[18] = system: Staphylococcus aureus; assay: Antibacterial activity against Staphylococcus aureus BAA 1683 incubated for 24 hrs under aerobic condition by MABA; type: functional; settings: BAA 1683, 24 h, read-out: MIC100; procedure, shortened: as §4
[19] = system: Staphylococcus aureus; assay: Bactericidal activity against Staphylococcus aureus BAA 1683 incubated for 24 hrs under aerobic condition by MABA; type: functional; settings: BAA 1683, 24 h
[20] = system: Staphylococcus aureus; assay: Antibacterial activity against Staphylococcus aureus BAA 44 incubated for 24 hrs under aerobic condition by MABA; type: functional; settings: BAA 44, 24 h, read-out: MIC100; procedure, shortened: as §4
[21] = system: Staphylococcus aureus; assay: Bactericidal activity against Staphylococcus aureus BAA 44 incubated for 24 hrs under aerobic condition by MABA; type: functional; settings: BAA 44, 24 h
[22] = system: Enterococcus faecalis; assay: Antibacterial activity against Enterococcus faecalis ATCC 349 incubated for 24 hrs under aerobic condition by MABA; type: functional; settings: ATCC 349, 24 h, read-out: MIC100; procedure, shortened: as §4
[23] = system: Enterococcus faecalis; assay: Bactericidal activity against Enterococcus faecalis ATCC 349 incubated for 24 hrs under aerobic condition by MABA; type: functional; settings: ATCC 349, 24 h
[24] = system: Enterococcus faecalis; assay: Antibacterial activity against Enterococcus faecalis ATCC 19433 incubated for 24 hrs under aerobic condition by MABA; type: functional; settings: ATCC 19433, 24 h, read-out: MIC100; procedure, shortened: as §4
[25] = system: Enterococcus faecalis; assay: Bactericidal activity against Enterococcus faecalis ATCC 19433 incubated for 24 hrs under aerobic condition by MABA; type: functional; settings: ATCC 19433, 24 h
[26] = system: Clostridioides difficile; assay: Bactericidal activity against Clostridium difficile ATCC 700057 incubated for 24 hrs […] by MABA; type: functional; settings: ATCC 700057, 24 h
[27] = system: Streptococcus pneumoniae; assay: Antibacterial activity against Streptococcus pneumoniae ATCC 6301 incubated for 24 hrs under aerobic condition by MABA; type: functional; settings: ATCC 6301, 24 h, read-out: MIC100; procedure, shortened: as §4
[28] = system: Streptococcus pneumoniae; assay: Bactericidal activity against Streptococcus pneumoniae ATCC 6301 incubated for 24 hrs under aerobic condition by MABA; type: functional; settings: ATCC 6301, 24 h
[29] = system: Klebsiella pneumoniae; assay: Antibacterial activity against Klebsiella pneumoniae ATCC 12019 incubated for 24 hrs under aerobic condition by MABA; type: functional; settings: ATCC 12019, 24 h, read-out: MIC100; procedure, shortened: as §4
[30] = system: Klebsiella pneumoniae; assay: Bactericidal activity against Klebsiella pneumoniae ATCC 12019 incubated for 24 hrs under aerobic condition by MABA; type: functional; settings: ATCC 12019, 24 h
[31] = system: Acinetobacter baumannii; assay: Antibacterial activity against Acinetobacter baumannii ATCC 19606 incubated for 24 hrs under aerobic condition by MABA; type: functional; settings: ATCC 19606 = CIP 70.34 = JCM 6841, 24 h, read-out: MIC100; procedure, shortened: as §4
[32] = system: Acinetobacter baumannii; assay: Bactericidal activity against Acinetobacter baumannii ATCC 19606 incubated for 24 hrs under aerobic condition by MABA; type: functional; settings: ATCC 19606 = CIP 70.34 = JCM 6841, 24 h
[33] = system: Escherichia coli; assay: Antibacterial activity against Escherichia coli ATCC 10798 incubated for 24 hrs under aerobic condition by MABA; type: functional; settings: ATCC 10798, 24 h, read-out: MIC100; procedure, shortened: as §4
[34] = system: Escherichia coli; assay: Bactericidal activity against Escherichia coli ATCC 10798 incubated for 24 hrs under aerobic condition by MABA; type: functional; settings: ATCC 10798, 24 h
[35] = system: Streptococcus salivarius; assay: Antibacterial activity against Streptococcus salivarius […] incubated for 24 hrs under aerobic condition by MABA; type: functional; settings: read-out: MIC100; procedure, shortened: as §1
[36] = system: Streptococcus salivarius; assay: Bactericidal activity against Streptococcus salivarius ATCC 6301 incubated for 24 hrs under aerobic condition by MABA; type: functional; settings: ATCC 6301, 24 h
[37] = system: Bacillus subtilis; assay: Antibacterial activity against Bacillus subtilis ATCC 6051 incubated for 24 hrs under aerobic condition by MABA; type: functional; settings: ATCC 6051, 24 h, read-out: MIC100; procedure, shortened: as §4
[38] = system: Bacillus subtilis; assay: Bactericidal activity against Bacillus subtilis ATCC 6051 incubated for 24 hrs under aerobic condition by MABA; type: functional; settings: ATCC 6051, 24 h
[39] = system: Mycobacterium tuberculosis; assay: Bactericidal activity against Mycobacterium tuberculosis H37Rv at 2 times MIC measured every 24 hrs up to 12 days by time kill assay relative to control; type: functional
Procedure, shortened: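 Mid-log H37Rv (OD 0.5) is diluted to OD 0.25 and exposed at MIC, 2×MIC or 4×MIC. Every 24 h cultures are diluted 10- to 10,000-fold and plated on 7H10/OADC agar. Plates are incubated 15 days at 37 °C before colony counts.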

SMILES: CC[C@]1(C)C[C@@H](OC(=O)CSC(C)(C)CNC(=O)[C@H](N)CC(C)C)[C@]2(C)[C@H](C)CC[C@]3(CCC(=O)[C@H]32)[C@@H](C)[C@@H]1O
- MIC [1]: 0.4 µg/mL (≈ 0.689 µM)
- MIC [2]: < 6.25 µg/mL
- MIC [3]: 0.78 µg/mL (≈ 1.34 µM)
- IC50 [4]: 25 µg/mL (≈ 43 µM)
- selectivity ratio [5]: 32
- inhibition [6]: Active
- inhibition [7]: Active
- IC50 [8]: > 200 µM
- t1/2 [9]: < 5 min
- MBC [10]: 0.77 µg/mL (≈ 1.33 µM)
- MIC [11]: 6.25 µg/mL (≈ 10.8 µM)
- MBC [12]: 25 µg/mL (≈ 43 µM)
- MBC [13]: 0.8 µg/mL (≈ 1.38 µM)
- MIC [14]: > 25 µg/mL
- MBC [15]: > 25 µg/mL
- MIC [16]: > 25 µg/mL
- MBC [17]: > 25 µg/mL
- MIC [18]: > 25 µg/mL
- MBC [19]: > 25 µg/mL
- MIC [20]: > 25 µg/mL
- MBC [21]: > 25 µg/mL
- MIC [22]: > 25 µg/mL
- MBC [23]: > 25 µg/mL
- MIC [24]: 12.5 µg/mL (≈ 21.5 µM)
- MBC [25]: 25 µg/mL (≈ 43 µM)
- MBC [26]: 1.56 µg/mL (≈ 2.69 µM)
- MIC [27]: 25 µg/mL (≈ 43 µM)
- MBC [28]: > 25 µg/mL
- MIC [29]: 25 µg/mL (≈ 43 µM)
- MBC [30]: > 25 µg/mL
- MIC [31]: 9.38 µg/mL (≈ 16.1 µM)
- MBC [32]: 12.5 µg/mL (≈ 21.5 µM)
- MIC [33]: 12.5 µg/mL (≈ 21.5 µM)
- MBC [34]: > 25 µg/mL
- MIC [35]: 0.4 µg/mL (≈ 0.689 µM)
- MBC [36]: > 25 µg/mL
- MIC [37]: 12.5 µg/mL (≈ 21.5 µM)
- MBC [38]: 25 µg/mL (≈ 43 µM)
- Activity [39]: 100%
